From ChEMBL document CHEMBL5214977, “Discovery and Optimization of Quinoline Analogues as Novel Potent Antivirals against Enterovirus D68” (J Med Chem, 2022)

Columns and labels:
enterovirus D68 = assay: Antiviral activity against Enterovirus-D68 STL-2014-12 infected in human RD cells assessed as reduction in virus induced cytopathic effect by measuring ATP level incubated for 72 hrs by cell titer-glo luminescent cell viability assay; format: functional, organism-based; conditions: Enterovirus D, STL-2014-12, RD, 72 h
In short: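 RD cells seeded at 1.5 × 10^4/well and grown 24 h, then given 100 TCID50 virus plus compound in 3-fold dilutions (0.01–200 μM). DMSO control. Incubated 37 °C for 72 h; ATP read by CellTiter-Glo luminescence and normalized to uninfected and infected controls. EC50 is the concentration giving 50% CPE reduction. Strains: STL-2014-12, US/KY/14-18953, US/MO/14-18947, Fermon.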

[1] = Selectivity index, ratio of CC50 for human RD cells to EC50 for Enterovirus-D68 STL-2014-12 infected in human RD cells to; format: toxicity, cell-based; conditions: for selectivity ratio: RD cells, read-out: Ratio CC50/EC50
In short: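 EC50 came from a CPE reduction assay. RD cells (1.5 × 10^4 per well, grown 24 h) were infected with 100 TCID50 of the named strain and given 3-fold dilutions from 0.01 to 200 μM. After 72 h at 37 °C, ATP was read by CellTiter-Glo and normalized to infected and uninfected controls. CC50 came from uninfected cells under the same dilutions, 72 h and ATP readout. SI = CC50/EC50.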

RD = assay: Cytotoxicity against human RD cells assessed as inhibition of cell viability by measuring ATP level incubated for 72 hrs by cell titer-glo luminescent cell viability assay; format: functional
In short: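 Uninfected RD cells seeded at 1.5 × 10^4/well and grown 24 h, then exposed to compound in 3-fold dilutions (0.01–200 μM), with DMSO as cell control. ATP read by CellTiter-Glo luminescence after 72 h; CC50 is the 50% cytotoxic concentration.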

In the case of `CCOC(=O)c1cnc2ccc(-c3ccc(C(C)C)cc3)cc2c1`, the EC50 (enterovirus D68) is reported as 1050 nM, the selectivity ratio [1] is reported as greater than 2 and the CC50 (RD) is reported as greater than 7400 nM.

With `CCCc1ccc(-c2ccc3ncc(C(=O)OCC)cc3c2)cc1` the EC50 (enterovirus D68) was 1290 nM, the selectivity ratio [1] was greater than 6 and the CC50 (RD) was greater than 7400 nM.

Work on `CCc1nc(-c2cnc3ccc(-c4ccc(N)c(Cl)c4)cc3c2)no1` yielded an EC50 (enterovirus D68) of 610 nM, a selectivity ratio [1] greater than 12 and a CC50 (RD) greater than 7400 nM.

With `CCc1nc(-c2cnc3ccc(-c4ccc(N)cc4)cc3c2)no1` the EC50 (enterovirus D68) was 100 nM, the “Ratio CC50/EC50” value [1] was greater than 25 and the CC50 (RD) was greater than 2500 nM.

With `CCc1nc(-c2cnc3ccc(-c4ccccc4N)cc3c2)no1` the EC50 (enterovirus D68) was 2350 nM, the selectivity ratio [1] was 9 and the CC50 (RD) was 2350 nM.

In the case of `Cc1ccc(-c2ccc3ncc(-c4noc(C)n4)cc3c2)cc1`, the EC50 (enterovirus D68) is reported as 570 nM, the selectivity ratio [1] is reported as greater than 13 and the CC50 (RD) is reported as greater than 7400 nM.

`Cc1nc(-c2cnc3ccc(-c4ccc(N)nc4)cc3c2)no1` showed an EC50 (enterovirus D68) of 510 nM, a selectivity ratio [1] greater than 15 and a CC50 (RD) greater than 7400 nM.

`CCCCc1ccc(-c2ccc3ncc(-c4noc(C)n4)cc3c2)cc1` showed an EC50 (enterovirus D68) of 590 nM, a selectivity ratio [1] greater than 4 and a CC50 (RD) greater than 2500 nM.

In the case of `COc1ccc(-c2ccc3ncc(-c4noc(C)n4)cc3c2)cc1`, the EC50 (enterovirus D68) is reported as 510 nM, the selectivity ratio [1] is reported as greater than 131 and the CC50 (RD) is reported as greater than 66700 nM.

Work on `CN(C)c1ccc(-c2ccc3ncc(-c4noc(C(F)(F)F)n4)cc3c2)cc1` yielded an EC50 (enterovirus D68) of 1350 nM, a selectivity ratio [1] greater than 16 and a CC50 (RD) greater than 22200 nM.

In the case of `CCc1nc(-c2cnc3ccc(-c4cccc(N)c4)cc3c2)no1`, the EC50 (enterovirus D68) is reported as 170 nM, the selectivity ratio [1] is reported as greater than 44 and the CC50 (RD) is reported as greater than 7400 nM.

With `Cc1ccc(-c2ccc3ncc(-c4noc(C(F)(F)F)n4)cc3c2)cc1` the EC50 (enterovirus D68) was 450 nM, the selectivity ratio [1] was greater than 49 and the CC50 (RD) was greater than 22200 nM.

Compound `CCc1ccc(-c2ccc3ncc(-c4noc(CC)n4)cc3c2)cc1` has an EC50 (enterovirus D68) of 590 nM, a selectivity ratio [1] greater than 38 and a CC50 (RD) greater than 22200 nM.

`Cc1nc(-c2cnc3ccc(-c4ccc(N)cc4)cc3c2)no1` showed an EC50 (enterovirus D68) of 280 nM, a selectivity ratio [1] greater than 9 and a CC50 (RD) greater than 2500 nM.

`CCCCc1ccc(-c2ccc3ncc(C(=O)OCC)cc3c2)cc1` gave an EC50 (enterovirus D68) of 850 nM, a selectivity ratio [1] greater than 9 and a CC50 (RD) greater than 7400 nM.

`CCc1nc(-c2cnc3ccc(-c4ccc(OC)cc4)cc3c2)no1` showed an EC50 (enterovirus D68) of 190 nM, a selectivity ratio [1] greater than 13 and a CC50 (RD) greater than 2500 nM.

Compound `Fc1ccc(-c2ccc3ncc(-c4noc(C(F)(F)F)n4)cc3c2)cc1` has an EC50 (enterovirus D68) of 1220 nM, a selectivity ratio [1] greater than 6 and a CC50 (RD) greater than 7400 nM.

Work on `CC(C)c1ccc(-c2ccc3ncc(-c4noc(C(F)(F)F)n4)cc3c2)cc1` yielded an EC50 (enterovirus D68) of 5080 nM, a selectivity ratio [1] greater than 39 and a CC50 (RD) greater than 200000 nM.

In the case of `Nc1ccc(-c2ccc3ncc(-c4noc(C(F)(F)F)n4)cc3c2)cn1`, the EC50 (enterovirus D68) is reported as 180 nM, the selectivity ratio [1] is reported as greater than 14 and the CC50 (RD) is reported as greater than 2500 nM.

With `CC(C)c1nc(-c2cnc3ccc(-c4ccc(N)cc4)cc3c2)no1` the EC50 (enterovirus D68) was 400 nM, the selectivity ratio [1] was greater than 2 and the CC50 (RD) was greater than 800 nM.

For `CCc1nc(-c2cnc3ccc(-c4ccc(O)cc4)cc3c2)no1`, the EC50 (enterovirus D68) was 190 nM, the selectivity ratio [1] was greater than 13 and the CC50 (RD) was greater than 2500 nM.

Work on `CCCCc1nc(-c2cnc3ccc(-c4ccc(N)cc4)cc3c2)no1` yielded an EC50 (enterovirus D68) of 710 nM, a selectivity ratio [1] greater than 3 and a CC50 (RD) greater than 2500 nM.

Compound `CCOC(=O)c1cnc2ccc(-c3ccc(N)cc3)cc2c1` has an EC50 (enterovirus D68) of 470 nM, a selectivity ratio [1] greater than 16 and a CC50 (RD) greater than 7400 nM.

`CCCCc1ccc(-c2ccc3ncc(-c4noc(C(F)(F)F)n4)cc3c2)cc1` showed an EC50 (enterovirus D68) of 190 nM, a selectivity ratio [1] greater than 39 and a CC50 (RD) greater than 7400 nM.

For `CCOC(=O)c1cnc2ccc(-c3cccc(N)c3)cc2c1`, the EC50 (enterovirus D68) was 6730 nM, the selectivity ratio [1] was greater than 1 and the CC50 (RD) was greater than 7400 nM.

Work on `CCCCc1ccc(-c2ccc3ncc(-c4noc(CC)n4)cc3c2)cc1` yielded an EC50 (enterovirus D68) of 180 nM, a selectivity ratio [1] greater than 41 and a CC50 (RD) greater than 7400 nM.

For `Cc1nc(-c2cnc3ccc(-c4ccc(O)cc4)cc3c2)no1`, the EC50 (enterovirus D68) was 460 nM, the selectivity ratio [1] was greater than 5 and the CC50 (RD) was greater than 2500 nM.

For `CCc1nc(-c2cnc3ccc(-c4ccccc4)cc3c2)no1`, the EC50 (enterovirus D68) was 170 nM, the selectivity ratio [1] was greater than 44 and the CC50 (RD) was greater than 7400 nM.

In the case of `CCc1ccc(-c2ccc3ncc(-c4noc(C)n4)cc3c2)cc1`, the EC50 (enterovirus D68) is reported as 470 nM, the selectivity ratio [1] is reported as greater than 16 and the CC50 (RD) is reported as greater than 7400 nM.

`CCOC(=O)c1cnc2ccc(-c3ccccc3)cc2c1` showed an EC50 (enterovirus D68) of 900 nM, a selectivity ratio [1] greater than 8 and a CC50 (RD) greater than 7400 nM.

For `CCCc1ccc(-c2ccc3ncc(-c4noc(C)n4)cc3c2)cc1`, the EC50 (enterovirus D68) was 780 nM, the selectivity ratio [1] was greater than 10 and the CC50 (RD) was greater than 7400 nM.

Work on `CCc1nc(-c2cnc3ccc(-c4ccc(C)cc4)cc3c2)no1` yielded an EC50 (enterovirus D68) of 610 nM, a selectivity ratio [1] greater than 12 and a CC50 (RD) greater than 7400 nM.

With `Cc1nc(-c2cnc3ccc(-c4ccccc4)cc3c2)no1` the EC50 (enterovirus D68) was 220 nM, the selectivity ratio [1] was greater than 11 and the CC50 (RD) was greater than 2500 nM.

With `FC(F)(F)c1nc(-c2cnc3ccc(-c4ccc(Cl)cc4)cc3c2)no1` the EC50 (enterovirus D68) was 24300 nM, the selectivity ratio [1] was greater than 8 and the CC50 (RD) was greater than 200000 nM.

In the case of `FC(F)(F)c1nc(-c2cnc3ccc(-c4ccccc4)cc3c2)no1`, the EC50 (enterovirus D68) is reported as 750 nM, the selectivity ratio [1] is reported as greater than 30 and the CC50 (RD) is reported as greater than 22200 nM.

Compound `CC(C)(C)c1nc(-c2cnc3ccc(-c4ccc(N)cc4)cc3c2)no1` has an EC50 (enterovirus D68) of 4220 nM, a selectivity ratio [1] greater than 2 and a CC50 (RD) greater than 7400 nM.

Compound `CCCc1ccc(-c2ccc3ncc(-c4noc(CC)n4)cc3c2)cc1` has an EC50 (enterovirus D68) of 530 nM, a selectivity ratio [1] greater than 14 and a CC50 (RD) greater than 7400 nM.

`FC(F)(F)c1nc(-c2cnc3ccc(-c4ccc(N5CCOCC5)cc4)cc3c2)no1` gave an EC50 (enterovirus D68) of 33900 nM, a selectivity ratio [1] greater than 1 and a CC50 (RD) greater than 22200 nM.

`CCc1nc(-c2cnc3ccc(-c4ccc(Cl)cc4)cc3c2)no1` showed an EC50 (enterovirus D68) of 3020 nM, a selectivity ratio [1] greater than 7 and a CC50 (RD) greater than 22200 nM.

In the case of `CCOC(=O)c1cnc2ccc(-c3ccccc3N)cc2c1`, the EC50 (enterovirus D68) is reported as 6260 nM, the selectivity ratio [1] is reported as greater than 1 and the CC50 (RD) is reported as greater than 7400 nM.

`CCc1nc(-c2cnc3ccc(-c4ccc(NC(C)=O)cc4)cc3c2)no1` showed an EC50 (enterovirus D68) of 330 nM, a selectivity ratio [1] greater than 22 and a CC50 (RD) greater than 7400 nM.

Compound `CCc1nc(-c2cnc3ccc(-c4ccc(F)cc4)cc3c2)no1` has an EC50 (enterovirus D68) of 330 nM, a selectivity ratio [1] greater than 22 and a CC50 (RD) greater than 7400 nM.

With `CCCc1nc(-c2cnc3ccc(-c4ccc(N)cc4)cc3c2)no1` the EC50 (enterovirus D68) was 410 nM, the selectivity ratio [1] was greater than 2 and the CC50 (RD) was greater than 800 nM.

`CCc1nc(-c2cnc3ccc(-c4ccc(N)nc4)cc3c2)no1` gave an EC50 (enterovirus D68) of 120 nM, a selectivity ratio [1] greater than 555 and a CC50 (RD) greater than 66700 nM.

`CCc1nc(-c2cnc3ccc(-c4ccc(N5CCOCC5)cc4)cc3c2)no1` gave an EC50 (enterovirus D68) of 11800 nM, a selectivity ratio [1] greater than 17 and a CC50 (RD) greater than 200000 nM.
